Source: publication PMC2902143 (Journal of RNAi and Gene Silencing : An International …, 2010)

Assays:
HIV-1 LTR [1] = test: HIV-1 LTR-CAT assay in HCT116 WT cells; assay type: cell-based; details: Flavopiridol, CR8#13, F07#13 100nM, 9AA 1000nM, 48hrs
In short: (§1)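 HIV-1 LTR-CAT plasmid was transfected into HCT116 cells with or without pc-Tat. Six hours later, cells were treated with DMSO or test compound and incubated 48hrs at 37°C in complete DMEM. Dicer-/- extract was used at one tenth the amount of WT extract.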

HIV-1 in monocytes = details: ref Agbottah et al, 2005; cited from earlier work
HIV-1 in T-cells = details: ref Agbottah et al, 2005; cited from earlier work
HIV-1 LTR [2] = test: Luciferase assay in TSA treated TZM-bl cells; assay type: cell-based; details: TSA treatment
In short: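 TZM-bl cells, which carry a stably integrated HIV-1 LTR-luciferase reporter, were treated with TSA for 7 days and then with test compound. Firefly luciferase activity was measured with the BrightGlo Luciferase Assay.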

HIV-1 LTR [3] = test: ChIP assay on the HIV-1 LTR in TZM-bl cells; assay type: cell-based; details: TSA for 7 days
In short: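 TZM-bl cells carry an integrated HIV-1 LTR and were grown in DMEM with 10% FBS, 2mM L-glutamine and antibiotics. Cells were treated 7 days with sub-lethal TSA, then switched to complete medium and transfected with TAR-WT or control TAR-D RNA. ChIP was done on day 8 with HDAC-1 and Ago2 antibodies. Precipitated DNA was amplified with 0.1uM HIV-1 LTR primers.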

[4] = cited from earlier work
[5] = system: infected ACH2, J1.1, OM10.1, U1 and uninfected CEM, Jurkat T-cells, and U937 cells; test: MTT assay on infected and uninfected cells; assay type: cell-based; details: 50nM and 10μM
In short: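 Cell viability was measured by MTT assay at 50nM and at a high drug level. Uninfected CEM, Jurkat and U937 cells were grown in RPMI 1640 with FBS, L-glutamine and penicillin/streptomycin at 37°C, 5% CO2.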

HIV-1 (pNL4.3) = test: Reverse transcriptase assay, pNL4.3 electroporated U937 cells; assay type: cell-based; details: Flavopiridol 200nM, 48 hours post drug treatment
HIV-1 LTR [6] = test: HIV-1 LTR-CAT assay in HCT116 Dicer-/- cells; assay type: cell-based; details: HCT116 Dicer-/- compared with HCT116 WT; 100nM; 48hrs
In short: as §1

Question: With `Nc1c2ccccc2nc2ccccc12` [9AA, 9-Aminoacridine] as the molecule, how does the “Inhibition of Tat-mediated HIV-1 LTR transcription (CAT assay)” value (HIV-1 LTR [1]) read?
Answer: moderate effects

Question: What does the source list for `CC[C@H](CO)Nc1nc(NCc2ccccc2)c2ncn(C(C)C)c2n1` [Cyc202, R-roscovitine]?
Answer: Inhibition of HIV-1 in monocytes (HIV-1 in monocytes): not in monocytes; Inhibition of HIV-1 in T-cells (HIV-1 in T-cells): effective inhibitor

Question: What does the source list for `CC(/C=C/C(=O)NO)=C\[C@@H](C)C(=O)c1ccc(N(C)C)cc1` [TSA, Trichostatin-A]?
Answer: Luciferase activity of integrated HIV-1-Luc (HIV-1 LTR [2]): increased Luciferase activity; Association of HDAC-1 and Ago2 with the HIV-1 LTR (ChIP) (HIV-1 LTR [3]): association was lost

Question: With `CC[C@H](CO)Nc1nc(NCc2ccc(-c3ccccn3)cc2)c2ncn(C(C)C)c2n1` [CR8] as the molecule, how does the “Potency relative to Cyc202” value [4] read?
Answer: roughly 25 times

Question: What about the “Cell killing of uninfected cells (MTT assay)” value [5] of the same molecule?
Answer: some cell killing of uninfected cells

Question: What does the source list for `CN1CC[C@H](c2c(O)cc(O)c3c(=O)cc(-c4ccccc4Cl)oc23)[C@H](O)C1` [Flavopiridol]?
Answer: RT levels in supernatant (HIV-1 (pNL4.3)): able to decrease RT levels in both cell lines; Inhibition of Tat-mediated HIV-1 LTR transcription (CAT assay) (HIV-1 LTR [1]): inhibited viral transcription significantly better in cells that contained Dicer; Inhibition of Tat-mediated HIV-1 LTR transcription (CAT assay) (HIV-1 LTR [6]): less potent
